From ChEMBL document CHEMBL3407494, “Design, synthesis, and biological evaluation of combretabenzodiazepines: a novel class of anti-tubulin agents” (J Med Chem, 2015) come the findings set out here.

Series [1] in a line: Metabolic stability in human liver microsomes assessed as peak area after 30 mins by LC-UV analysis in presence of NADPH and UDPGA. The class given is ADME. Conditions: read-out: Stability. The procedure, abridged: (§1)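 Human liver microsomes were incubated with compound alone, with NADPH, with NADPH+GSH (60 min; phase I), or with UDPGA (30 min; phase II). Extracts were analysed by LC-UV, and remaining substrate is reported as peak area % relative to controls without microsomes.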
A general note: Liver microsomes are a subcellular fraction often used to study metabolism.

Series [2] is described as follows: Metabolic stability in human liver microsomes assessed as peak area after 60 mins by LC-UV analysis in presence of NADPH and GSH. The class given is ADME. Conditions: read-out: Stability. The gist of the method: as §1
Series [3] can be described thus: Cell cycle arrest in human SH-SY5Y cells assessed as accumulation at G0G1 phase at 3 times IC50 after 16 hrs by flow cytometry (reference value: 70.2 %). The class given is functional, cell-based. The procedure, abridged: (§2)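 SH-SY5Y neuroblastoma cells were kept in 50% DMEM/50% F-12 with 10% FBS and 2 mM L-glutamine. Cells were exposed 16 h to vehicle or compound, washed in PBS and fixed in 70% EtOH at -20 °C. They were then treated with RNAse 100 μg/mL for 1 h at 37 °C and stained with 25 μg/mL propidium iodide plus 5 mM EDTA for 30 min at 4 °C in the dark. DNA content was read by flow cytometry; 3 experiments.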

Series [4] can be described thus: Metabolic stability in human liver microsomes assessed as peak area after 60 mins by LC-UV analysis. It is filed as ADME. Conditions: read-out: Stability. The procedure, abridged:
as §1

Series [5] can be described thus: Metabolic stability in human liver microsomes assessed as peak area after 60 mins by LC-UV analysis in presence of NADPH. The class given is ADME. Conditions: read-out: Stability. The gist of the method:
as §1

Series [6] can be described thus: Cell cycle arrest in human SH-SY5Y cells assessed as accumulation at G0G1 phase at IC50 after 16 hrs by flow cytometry (reference value: 70.2 %). It is filed as functional, cell-based. The procedure, abridged: as §2
Series [7] can be described thus: Cytotoxicity against human SH-SY5Y cells assessed as cell viability at 1 uM after 48 hrs by MTT assay. The class given is functional. Conditions: read-out: Activity. The procedure, abridged:
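SH-SY5Y cells in 24-well plates were treated 48 h with 1 μM compound. They were washed in Locke's solution (10 mM HEPES pH 7.6) and given MTT 250 μg/mL for 1 h at 37 °C. Formazan was dissolved in isopropanol/0.1 M HCl and read at 570 nm. Result is % viable cells, 8-12 determinations from 3 experiments.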
Background: Formazan colour is commonly taken as a measure of viable cells.

Series [8] in a line: Cytotoxicity against human SH-SY5Y cells assessed as reduction in cell viability after 48 hrs by MTT assay. It is filed as functional, cell-based. The procedure, abridged: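 SH-SY5Y cells were exposed 48 h across a concentration range, then given MTT 250 μg/mL in Locke's solution for 1 h at 37 °C. Formazan was dissolved in isopropanol/0.1 M HCl and absorbance read at 570 nm. IC50 was taken from concentration-response curves; 8-12 determinations from 3 experiments.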

A short description of series [9]: Cell cycle arrest in human SH-SY5Y cells assessed as accumulation at S phase at 3 times IC50 after 16 hrs by flow cytometry (reference value: 10.6 %). It is filed as functional, cell-based. The procedure, abridged:
as §2

Series [10] in a line: Cell cycle arrest in human SH-SY5Y cells assessed as accumulation at S phase at IC50 after 16 hrs by flow cytometry (reference value: 10.6 %). The class given is functional, cell-based. The gist of the method: as §2
A general note: In flow cytometry, cells or beads pass a laser one at a time.

Series [11] is described as follows: Cell cycle arrest in human SH-SY5Y cells assessed as accumulation at G2/M phase at IC50 after 16 hrs by flow cytometry (reference value: 18.5 %). It is filed as functional, cell-based. The gist of the method: as §2
Series [12] can be described thus: Cell cycle arrest in human SH-SY5Y cells assessed as accumulation at G2/M phase at 3 times IC50 after 16 hrs by flow cytometry (reference value: 18.5 %). The class given is functional, cell-based. The gist of the method: as §2
The target of series [13] is T1, Tubulin (Homo sapiens) (UniProt P68371+Q9H4B7+P0DPH7+P68366+Q13509+Q71U36+P04350+Q3ZCM7+P07437+P68363+Q9BQE3+Q6PEY2+Q13885+Q9BVA1+Q9BUF5). Briefly: Inhibition of tubulin polymerization in human SH-SY5Y cells at 1 to 3 times IC50 after 16 hrs by immunocytochemistry. It is filed as cell-based.
Series [14] concerns the target T1, Tubulin (Homo sapiens). Briefly: Inhibition of tubulin polymerization in human SH-SY5Y cells at 3 times IC50 after 16 hrs by Western blot analysis. The class given is cell-based.
The target of series [15] is Tubulin. As to the kind of experiment: (§3) Inhibition of tubulin (unknown origin) polymerization by fluorescence assay. It is filed as protein-complex assay, Homo sapiens. The procedure, abridged: (§4)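 Fluorescence-based kit assay. Tubulin was taken up in ice-cold buffer (80 mM PIPES, 2 mM MgCl2, 0.5 mM EGTA, 1 mM GTP, 20% glycerol) and added to wells containing compound or vehicle.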

In series [16] the target is T1, Tubulin (Homo sapiens). The series is described as §3. The class given is protein-complex assay. The procedure, abridged:
as §4

Series [17] has as its target T1, Tubulin (Homo sapiens). As to the kind of experiment: Displacement of [3H]colchicine from tubulin (unknown origin) at 10 uM after 30 mins by beta-counting. It is filed as protein-complex assay. The gist of the method: (§5)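 It was preincubated 30 min at 37 °C with test compound at 1 or 10 μM, then given 0.2 μCi [3H]colchicine for 1 h at 37 °C. Samples were stopped with ice-cold water, filtered on nitrocellulose and counted by β-counter. Results are % inhibition, ≥7 replicates from 3 experiments.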

The target of series [18] is T1, Tubulin (Homo sapiens). Briefly: Displacement of [3H]colchicine from tubulin (unknown origin) at 1 uM after 30 mins by beta-counting. It is filed as protein-complex assay. The procedure, abridged:
as §5

The structures appear in SMILES notation. Active and inactive are the calls of the source. No cut-off for these calls is given here.

The term IC50 denotes the concentration that gives 50% inhibition. As to `COc1ccc(/C=C\c2cc(OC)c(OC)c(OC)c2)cc1O` [COMBRETASTATIN A4], the remaining at 0.5 h in series [1] came out at 39%. In addition, the remaining at 1 h in [2] is 67%; in series [4], 100%; in [5], 75%. The Activity in series [3] amounted to 52.7%; in series [6] it was 51.1%; in [9] it was 11.4%; in series [10], 10%; in [11], 38.4%; in [12], 35.4%. Further, in series [7], the viability at 1 µM is 33.4%. Also, the half-inhibitory concentration (IC50) in series [8] worked out at 2.7 nM.

On to `COc1ccc2c(c1)C(c1cc(OC)c(OC)c(OC)c1)=NCC(=O)N2C`, for which the viability at 1 µM in series [7] was 44.4%. For the same compound, in [8], the IC50 is 862 nM.

Usually inhibition stands for the percentage by which the read-out fell short of the control. As for `COc1cc(C2=NCC(=O)Nc3cc4c(cc32)OCO4)cc(OC)c1OC`, the inhibition entry in series [13] and in series [14] was “Active” in each case. Also, the Activity came to 49.3% in [3]; 49.1% in series [6]; 12.6% in series [9]; 12.6% in series [10]; 38.1% in series [11]; 37.7% in series [12]. Also, the viability at 1 µM in [7] is 35.1%. Besides, the IC50 in series [8] is 71 nM; in series [15], 13600 nM. Besides, the inhibition result in series [16] is “Dose-dependent effect”.

As for `COc1cc2c(cc1OC)C(c1cc(OC)c(OC)c(OC)c1)=NCC(=O)N2`, the viability at 1 µM in series [7] was determined as 102%.

Regarding `COc1cc(C2=NCC(=O)N(C)c3c2ccc(OC)c3OC)cc(OC)c1OC`, the viability at 1 µM in [7] is 76.4%.

With `COc1ccc2c(c1)N(C)C(=O)CN=C2c1cc(OC)c(OC)c(OC)c1`, the viability at 1 µM in series [7] is 32.9%. Further, in [8], the IC50 amounted to 280 nM.

Turning to `COc1cc2c(cc1O)C(c1cc(OC)c(OC)c(OC)c1)=NCC(=O)N2`, the viability at 1 µM in series [7] is 64.8%. In series [8], the IC50 was determined as 415 nM.

Take `COc1cc2c(cc1OC)N(C)C(=O)CN=C2c1cc(OC)c(OC)c(OC)c1`: in series [7], the viability at 1 µM came to 105%.

For the compound `COc1ccc2c(c1O)NC(=O)CN=C2c1cc(OC)c(OC)c(OC)c1`, in series [1], the remaining at 0.5 h was determined as 92%. For the same compound, the inhibition entry in series [13] and in series [14] was “Active” each time. The figures for the inhibition in series [17] and in series [18] were 80% and 48%, respectively. In addition, the figures for the remaining at 1 h in [2], in series [4] and in [5] were 97%, 95% and 96%, respectively. Besides, the Activity in series [3] came to 47.5%; in [6], 48%; in series [9] it was 17.9%; in series [10], 18.9%; in [11], 33%; in series [12] it was 34.4%. For the same compound, in [7], the viability at 1 µM worked out at 27.5%. Also, the IC50 turned out to be 3.9 nM in series [8] and 1300 nM in series [15].

Take `COc1ccc2c(c1)C(c1cc(OC)c(OC)c(OC)c1)=NCC(=O)N2`: the viability at 1 µM in series [7] was 33.9%. Also, the IC50 in series [8] worked out at 256 nM.

With `COc1cc(C2=NCC(=O)N(C)c3cc4c(cc32)OCO4)cc(OC)c1OC`, the viability at 1 µM in [7] is 46.4%.

As for `COc1ccc2c(c1)NC(=O)CN=C2c1cc(OC)c(OC)c(OC)c1`, the inhibition entry in series [13] and in series [14] was “Active” each time. For the same compound, the Activity in series [3] was determined as 45.5%; in series [6], 45.5%; in series [9], 19.3%; in series [10], 2.1%; in series [11] it was 34.6%; in series [12], 35%. Moreover, the viability at 1 µM in series [7] was 24.7%. Further, the half-inhibitory concentration (IC50) stood at 25.1 nM in [8] and 9000 nM in [15]. Further, the inhibition result in series [16] is “Dose-dependent effect”.

Turning to `COc1cc(C2=NCC(=O)Nc3c2ccc(OC)c3OC)cc(OC)c1OC`, the viability at 1 µM in series [7] came to 46.8%. The IC50 in [8] came to 90.3 nM.

With `COc1cc(C2=NCC(=O)N3COc4c(OC)ccc2c43)cc(OC)c1OC`, in series [7], the viability at 1 µM was 95.2%.
